Test results taken from ChEMBL document CHEMBL5620421, “2,6-Disubstituted 7-(naphthalen-2-ylmethyl)-7H-purines as a new class of potent antitubercular agents inhibiting DprE1” (Eur J Med Chem, 2023).
The source made the active and inactive calls. No cut-off for these calls is given here.

Assays:
Klebsiella pneumoniae = test: Antibacterial activity against ESBL positive Klebsiella pneumoniae C1914 assessed as inhibition of bacterial growth at 125 uM incubated for 24 to 48 hrs by microdilution broth method; assay type: functional, organism-based; details: time 24-48 hrs
[1] = tested on: Mycobacterium tuberculosis; test: Antitubercular activity against Mycobacterium tuberculosis CNCTC My 331/88 (H37Rv) infected in MONO-MAC-6 cells assessed as inhibition of bacterial growth measured after 48 hrs of incubation by MTT based ELISA; assay type: functional, organism-based; details: MONO-MAC-6, 48 h
In short: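 MonoMac6 cells in RPMI-1640 with 10% FBS, 2 mM glutamine and gentamicin, seeded at 6.5 × 10³ cells/well the day before. Treated 48 h at 2.56 × 10⁻³–250 μM in incomplete medium with 1% DMSO. Read by MTT (3.5 h), formazan in DMSO, absorbance at 540/620 nm. IC50 from dose-response curves.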

[2] = tested on: Mycobacterium tuberculosis; test: Antitubercular activity against Mycobacterium tuberculosis CNCTC My 331/88 (H37Rv) infected in MONO-MAC-6 cells assessed as reduction in colony forming unit growth at 25 uM measured after 48 hrs of incubation by MTT based ELISA relative to control; assay type: functional; parameters: scale not given: the % may be the effect or the level left

Row | SMILES | Activity (Klebsiella pneumoniae) | IC50 [1] [µM] | Activity [2]
1 | Nc1nc(N2CCOCC2)nc2ncn(Cc3ccc4ccccc4c3)c12 | inactive | – | –
2 | CCNc1nc(N2CCOCC2)nc2ncn(Cc3ccc4ccccc4c3)c12 | inactive | 57 | >=80%
3 | CCOc1nc(N2CCOCC2)nc2ncn(Cc3ccc4ccccc4c3)c12 | inactive | – | –
